# Experimental data reported in BindingDB's records for doi:10.1021/jm0582625 (University of Illinois At Urbana-Champaign, 2006).
# pIC50: −log10 of the molar value.
# Experiments:
# [1] = target: T1, Phosphotransferase (Trypanosoma cruzi, UniProt Q8ST54); test: Inhibitory activity against Trypanosoma cruzi hexokinase
# T1 sequence (Q8ST54 whole entry): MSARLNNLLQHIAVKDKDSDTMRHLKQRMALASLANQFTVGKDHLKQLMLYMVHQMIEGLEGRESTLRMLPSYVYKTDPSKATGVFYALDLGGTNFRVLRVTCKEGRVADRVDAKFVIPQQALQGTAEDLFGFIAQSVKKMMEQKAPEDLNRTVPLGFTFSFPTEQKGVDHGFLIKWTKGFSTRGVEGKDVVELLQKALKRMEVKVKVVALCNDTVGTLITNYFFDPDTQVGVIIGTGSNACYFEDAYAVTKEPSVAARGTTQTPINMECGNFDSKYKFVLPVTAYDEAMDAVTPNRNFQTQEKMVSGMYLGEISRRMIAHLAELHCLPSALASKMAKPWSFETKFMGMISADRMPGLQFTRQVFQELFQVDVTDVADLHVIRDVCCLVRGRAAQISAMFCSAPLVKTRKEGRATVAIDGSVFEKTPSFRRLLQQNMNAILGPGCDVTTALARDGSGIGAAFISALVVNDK
# Method in brief: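 Native glycosomal T. cruzi hexokinase, purified by a previously described procedure. Activity was followed as NADPH formation at 340 nm, coupled to D-glucose-6-phosphate dehydrogenase. Inhibition was reported as IC50.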
# [2] = target: farnesyl pyrophosphate synthase (Leishmania major); test: Inhibitory activity against FPPS in Leishmania major
pIC50 [2],Structure (SMILES),pIC50 [1]
–,"CCCNC(P(=O)(O)O)P(=O)(O)O [propylaminomethylene-1,1-bisphosphonate]",< 3.52
–,O=P(O)(O)C(CN[C@@H](CO)c1ccccc1)P(=O)(O)O,< 3.52
–,C[C@H](NC(P(=O)(O)O)P(=O)(O)O)c1cccc2ccccc12 [(Bis-phosphono-methyl)-((S)-1-naphthalen-1-yl-ethyl)-ammonium],< 3.52
–,O=P(O)(O)C(NC1CC1)P(=O)(O)O [(cyclopropylamino-phosphono-methyl)-phosphonic acid],< 3.52
4.96,O=P(O)(O)C(Cc1cccc(-c2ccccc2)c1)S(=O)(=O)O (stereo not given) [2-biphenyl-3-yl-1-phosphono-ethanesulfonic acid],–
